A short description of data set [1]: Oral bioavailability in CD-1 mouse at 50 mg/kg and measured up to 24 hrs by LC/MS-MS analysis. The format is ADME, organism-based. Conditions: in vivo. Summed up:
(§1)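 Male CD1 mice, about 6–8 weeks old and 20–30 g, were dosed PO at 40 or 50 mg/kg in 0.1 M NaOH in PBS, pH 7–8.5, prepared the same day. Three mice per cohort. Dorsal metatarsal vein blood was collected into heparin at 15, 30 min and 1, 2, 4, 8, 12, 24 h. Plasma was spun at 4 °C, frozen at –75 °C and quantified by LC–MS/MS.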

Data set [2] is described as follows: AUClast in CD-1 mouse at 50 mg/kg, po and measured up to 24 hrs by LC/MS-MS analysis. In kind it is ADME, organism-based. On the set-up: route oral, dose 50 mg/kg, time <=24. Conditions: in vivo. In outline:
as §1

Data set [3] is described as follows: AUClast in CD-1 mouse at 10 mg/kg, iv and measured up to 24 hrs by LC/MS-MS analysis. On the set-up: route intravenous, dose 10 mg/kg, time <=24. In kind it is ADME, organism-based. Conditions: in vivo. Summed up: (§2)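 Male CD1 mice, about 6–8 weeks old and 20–30 g, received 10 mg/kg IV in 0.1 M NaOH in PBS adjusted to pH 7–8.5, made fresh on the day of dosing. Three mice per cohort. Blood was taken from the dorsal metatarsal vein at 5, 15, 30 min and 1, 2, 4, 8, 12, 24 h into heparin tubes. Plasma was spun at 4 °C, stored at –75 °C and analysed by LC–MS/MS. For IV dosing Cmax = C0.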

Data set [4] can be described thus: Cmax in CD-1 mouse at 50 mg/kg, po and measured up to 24 hrs by LC/MS-MS analysis. The format is ADME, organism-based. The arrangement: route oral, dose 50 mg/kg, time <=24. Conditions: in vivo. Summed up:
as §1

The nature of data set [5]: Terminal half life in CD-1 mouse at 10 mg/kg, iv and measured up to 24 hrs by LC/MS-MS analysis. The format is ADME, organism-based. Conditions: in vivo. In outline:
as §2

Data set [6] addresses L-lactate dehydrogenase A chain (Homo sapiens, UniProt P00338). In words: Inhibition of GS[HiBiT]GS-tagged LDHA (unknown origin) expressed in HEK-293T cells measured after 1 hr by […]. The format is cell-based. Summed up: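 HEK293T cells were transiently transfected for 24 h with CMV-driven LDHA carrying a C-terminal GS[HiBiT]GS tag, then reseeded at 2500 cells/well in DPBS with Ca/Mg and 1 g/L glucose. […] Cells were lysed with NP40, and 11S (100 nM final) plus furimazine was added.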
In general terms: HiBiT is a short tag that completes a luciferase, so light tracks the accessible tagged protein.

Data set [7] is described as follows: Metabolic stability in mouse hepatocytes. The format is ADME, cell-based, Hepatocyte. Summed up: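 Time-course stability in human or mouse liver microsomes, or mouse hepatocytes, in the presence of NADPH and UDPGA. Parent compound was monitored at five time points to derive T1/2.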
In another data set the target is T1, Cytochrome P450 2C8 (Homo sapiens, UniProt P10632).
T1 sequence (P10632 whole entry): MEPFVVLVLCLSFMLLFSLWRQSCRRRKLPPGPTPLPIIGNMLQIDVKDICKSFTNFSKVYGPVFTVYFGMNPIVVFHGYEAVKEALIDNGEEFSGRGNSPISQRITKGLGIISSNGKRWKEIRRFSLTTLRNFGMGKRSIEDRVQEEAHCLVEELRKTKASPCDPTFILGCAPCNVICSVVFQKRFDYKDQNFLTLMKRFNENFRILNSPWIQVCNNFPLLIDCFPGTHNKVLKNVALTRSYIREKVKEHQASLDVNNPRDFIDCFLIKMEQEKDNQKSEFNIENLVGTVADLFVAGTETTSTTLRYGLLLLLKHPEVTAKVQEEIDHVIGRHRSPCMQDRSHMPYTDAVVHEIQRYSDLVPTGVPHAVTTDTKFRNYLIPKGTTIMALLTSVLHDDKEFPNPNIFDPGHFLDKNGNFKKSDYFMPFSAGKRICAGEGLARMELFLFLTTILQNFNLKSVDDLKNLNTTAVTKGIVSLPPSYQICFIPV
Description: Inhibition of CYP2C8 (unknown origin) assessed as inhibitory concentration. In kind it is ADME.

Another data set addresses T2, Cytochrome P450 2B6 (Homo sapiens, UniProt P20813).
T2 sequence (P20813 whole entry): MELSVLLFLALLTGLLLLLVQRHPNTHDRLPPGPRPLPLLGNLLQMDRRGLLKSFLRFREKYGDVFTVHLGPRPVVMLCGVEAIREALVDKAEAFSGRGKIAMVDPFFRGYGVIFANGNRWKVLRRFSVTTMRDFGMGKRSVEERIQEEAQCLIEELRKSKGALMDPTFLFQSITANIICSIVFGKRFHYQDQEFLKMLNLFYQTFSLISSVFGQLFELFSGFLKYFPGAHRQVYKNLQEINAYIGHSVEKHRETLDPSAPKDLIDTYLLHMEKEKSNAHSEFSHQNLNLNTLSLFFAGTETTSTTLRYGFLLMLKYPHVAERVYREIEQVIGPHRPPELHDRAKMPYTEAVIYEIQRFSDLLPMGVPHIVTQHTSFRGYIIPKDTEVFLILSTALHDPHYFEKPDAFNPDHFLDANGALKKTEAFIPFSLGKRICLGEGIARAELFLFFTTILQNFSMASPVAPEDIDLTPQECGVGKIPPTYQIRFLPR
In words: Inhibition of CYP2B6 (unknown origin) assessed as inhibitory concentration. In kind it is ADME.

A short description of data set [8]: Oral bioavailability in CD-1 mouse at 40 mg/kg and measured up to 24 hrs by LC/MS-MS analysis. The conditions noted are these: in vivo. The format is ADME, organism-based. In outline: (§3)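 Male CD1 mice, 6–8 weeks, about 20–30 g, three per cohort. Dosed PO at 40 or 50 mg/kg, or IV at 10 mg/kg for reference, in PBS with […] (pH 7–8). Dorsal metatarsal blood was taken into heparin at 15 min to 24 h (PO) or 5 min to 24 h (IV). Plasma was frozen and quantified by LC–MS/MS.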

A short description of data set [9]: AUC last in CD-1 mouse at 40 mg/kg, po and measured up to 24 hrs by LC/MS-MS analysis. The format is ADME, organism-based. On the set-up: route oral, dose 40 mg/kg, time <=24. The conditions noted are these: in vivo. Summed up:
as §3

Data set [10] is described as follows: Cmax in CD-1 mouse at 40 mg/kg, po and measured up to 24 hrs by LC/MS-MS analysis. The format is ADME, organism-based. On the set-up: route oral, dose 40 mg/kg, time <=24. The conditions noted are these: in vivo. Summed up:
as §3

Data set [11] in a line: Terminal half life in CD-1 mouse at 40 mg/kg, po and measured up to 24 hrs by LC/MS-MS analysis. The format is ADME, organism-based. The conditions noted are these: in vivo. Summed up:
as §3

The next data set has as its target T3, CYP2C8 (Homo sapiens, UniProt P10632).
T3 sequence (P10632 whole entry): T1 sequence (P10632 whole entry)
Description: Inhibition of CYP2C8 (unknown origin) at 10 uM relative to control. In kind it is ADME.

Another data set has as its target T4, CYP2B6 (Homo sapiens, UniProt P20813).
T4 sequence (P20813 whole entry): T2 sequence (P20813 whole entry)
Description: Inhibition of CYP2B6 (unknown origin) at 10 uM relative to control. The format is ADME.

The target in another data set is CYP2C9 (Homo sapiens, UniProt P11712). In words: Inhibition of CYP2C9 (unknown origin) at 10 uM relative to control. The format is ADME.

Where only a bound is given, the exact number is not on record here.

CYP2C9, sequence (P11712 whole entry): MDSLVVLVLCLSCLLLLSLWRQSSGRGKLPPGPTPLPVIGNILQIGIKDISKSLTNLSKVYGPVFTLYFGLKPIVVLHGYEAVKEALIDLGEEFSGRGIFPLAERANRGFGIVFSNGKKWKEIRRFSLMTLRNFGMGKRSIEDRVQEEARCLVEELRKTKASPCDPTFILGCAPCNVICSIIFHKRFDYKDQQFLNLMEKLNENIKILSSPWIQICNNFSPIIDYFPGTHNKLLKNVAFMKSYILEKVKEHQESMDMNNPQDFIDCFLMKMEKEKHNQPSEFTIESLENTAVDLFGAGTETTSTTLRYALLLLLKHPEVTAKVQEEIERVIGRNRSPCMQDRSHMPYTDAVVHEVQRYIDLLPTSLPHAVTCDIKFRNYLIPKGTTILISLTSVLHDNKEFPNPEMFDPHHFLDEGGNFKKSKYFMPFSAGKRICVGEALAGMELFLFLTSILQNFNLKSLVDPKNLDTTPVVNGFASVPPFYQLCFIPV

As for `Cc1ccc(C#Cc2cccc(-c3nn(-c4nc(C(=O)O)cs4)c(CC4CC4)c3Cc3ccc(S(N)(=O)=O)c(F)c3)c2)s1`, the F in data set [1] amounted to 64%. In addition, the AUClast came to 53540 ng·h/mL in data set [2] and 16530 ng·h/mL in data set [3]. In data set [4], this molecule had a Cmax of 8830 ng/mL. Besides, the “beta t1/2” value in data set [5] was determined as 5.3 h. This molecule showed an IC50 in data set [6] of 119 nM. For the same molecule, the half-life in [7] was above 2.5 h. Besides, the figures for the INH on Cytochrome P450 2C8 and on Cytochrome P450 2B6 were 7.5 µM and 14 µM, respectively.
On to `Cc1ccc(C#Cc2cc(-c3nn(-c4nc(C(=O)O)cs4)c(CC4CC4)c3Cc3ccc(S(N)(=O)=O)c(F)c3)ccc2F)s1`, for which, in data set [8], the F is 73.8%. In addition, the AUClast came to 31390 ng·h/mL in [9] and 10570 ng·h/mL in data set [3]. In data set [10], the Cmax was found to be 5260 ng/mL. In addition, the figures for the “beta t1/2” value in [11] and in data set [5] were 2.78 h and 5.2 h, respectively. This molecule also had an IC50 in [6] of 106 nM. Also, the half-life in data set [7] was above 2.5 h. Moreover, the figures for the inhibition at 10 µM against CYP2C8, against CYP2B6 and against CYP2C9 were 80%, 46% and 45%, respectively.

In general, Cmax refers to the highest concentration seen after dosing. Usually IC50 stands for the concentration needed to halve the response being measured. Higher therefore signals weaker potency. As a reminder, the half-life is how long it takes for the measured level to halve. In general, inhibition refers to how much of the control response was suppressed.
